The structures appear in SMILES notation. Activity calls are given as the source filed them. No cut-off for these calls is given here. A value given as a limit tells only on which side of the number the result lay.

The subject of experiment [1] is Thoracic aorta. The experiment is described as follows: Myorelaxant activity in endothelium-free rat thoracic aorta assessed as inhibition of 30 mM of KCl-induced contraction in presence of 1 uM of KATP channel blocker glibenclamide. The experiment is classed as functional, tissue-based. The gist of the method: (§1)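 Transverse thoracic aorta rings (3–4 mm), cleaned of fat and connective tissue and equilibrated 60 min, recorded isometrically by force transducer. Contraction induced with 30 or 80 mM KCl. After tension stabilized, drug added cumulatively up to maximal relaxation or 300 µM. Glibenclamide at 1 or 10 µM present throughout where stated. EC50 is the concentration giving 50% inhibition of the KCl plateau, from concentration-response curves. Mean ± SEM (n).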

Experiment [2] is described as follows: Inhibition of glucose-induced insulin secretion in rat pancreatic islets assessed as residual insulin release level at 10 uM preincubated for 30 mins measured after 90 mins radioimmunology analysis. The experiment is classed as functional. The method, boiled down: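 Batches of 10 rat islets preincubated 30 min at 37 °C in bicarbonate salt medium with 2.8 mM glucose and 0.5% albumin, gassed O2/CO2 (95/5). Then incubated 90 min at 37 °C with 16.7 mM glucose plus drug. Insulin measured by radioimmunoassay against a rat insulin standard and expressed as % of drug-free 16.7 mM glucose control. Mean ± SEM (n).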

Experiment [3] has as its system Thoracic aorta. Nature of the experiment: Ratio of EC50 for myorelaxant activity in endothelium-free rat thoracic aorta presence of 10 uM of KATP channel blocker glibenclamide to EC50 for myorelaxant activity in endothelium-free rat thoracic aorta absence of KATP channel blocker glibenclamide. The experiment is classed as functional. The gist of the method: as §1

The test system of experiment [4] is Thoracic aorta. The experiment is described as follows: Myorelaxant activity in endothelium-free rat thoracic aorta assessed as inhibition of 30 mM of KCl-induced contraction. The experiment is classed as functional, tissue-based. The method, boiled down:
as §1

Experiment [5] relates to Thoracic aorta. The experiment is described as follows: Myorelaxant activity in endothelium-free rat thoracic aorta assessed as inhibition of 30 mM of KCl-induced contraction in presence of 10 uM of KATP channel blocker glibenclamide. The class given is functional, tissue-based. The method, boiled down:
as §1

Experiment [6] has as its system Thoracic aorta. Nature of the experiment: Myorelaxant activity in endothelium-free rat thoracic aorta assessed as inhibition of 80 mM of KCl-induced contraction. The experiment is classed as functional, tissue-based. The method, boiled down:
as §1

Experiment [7] concerns Thoracic aorta. The experiment is described as follows: Ratio of EC50 for myorelaxant activity in endothelium-free rat thoracic aorta presence of 1 uM of KATP channel blocker glibenclamide to EC50 for myorelaxant activity in endothelium-free rat thoracic aorta absence of KATP channel blocker glibenclamide. The experiment is classed as functional. The gist of the method: as §1

Experiment [8] concerns Thoracic aorta. Nature of the experiment: Effect on 86Rb fractional flow rate in endothelium-free rat thoracic aorta at 25 to 100 uM. The class given is functional, tissue-based. The method, boiled down:
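Prelabelled 86Rb (42K substitute) efflux: pairs of 2 mm aortic rings preincubated 30 min at 37 °C in bicarbonate salt solution gassed O2/CO2 (95/5), loaded 60 min with 86Rb, washed, then perifused at 1.0 mL/min with 30 mM K+ medium throughout. Effluent collected per min from 31st to 90th min. Fractional outflow rate (% of instantaneous ring content per min) from scintillation counts.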

The test system of experiment [9] is Thoracic aorta. Nature of the experiment: Inhibition of 80 mM of KCl-induced Ca2+ outflow in endothelium-free rat thoracic aorta assessed 45Ca outflow per min at 30 uM (reference value: 6.06 +/- 0.36%). The class given is functional. Further details: scale not given: the % may be the effect or the level left.

The EC50 is the concentration at which the effect is half-maximal. For the molecule `CC1=Nc2ccc(Cl)cc2S(=O)(=O)N1` [DIAZOXIDE], the inhibition entry with Thoracic aorta [1] and in the experiment on Thoracic aorta [5] was “Dose-dependent effect” throughout. Also, the Activity in [2] is on record as 80.8%. Besides, the results for the “Ratio EC50” value in the experiment with Thoracic aorta [3] and with Thoracic aorta [7] were 8 and 4.4, respectively. The EC50 in the experiment with Thoracic aorta [4] was 26.1 µM; with Thoracic aorta [6], over 300 µM.
With `CCS(=O)(=O)Nc1ccc2c(c1)C(NC(=O)Nc1cccc(C#N)c1)CC(C)(C)O2` (centres undefined), the Activity in experiment [2] is given as 75.6%. The EC50 with Thoracic aorta [4] turned out to be 9.5 µM.
In the case of `CC1(C)CC(NC(=S)Nc2ccc(C#N)cc2)c2cc(NS(C)(=O)=O)ccc2O1` (centres undefined), the Activity in experiment [2] was 81.7%. Moreover, the EC50 in the experiment with Thoracic aorta [4] stood at 11.6 µM.
On to `CC1(C)CC(NC(=O)Nc2ccc(C#N)cc2)c2cc(NS(C)(=O)=O)ccc2O1` (centres undefined), for which the Activity in experiment [2] is 81.6%. Further, in the experiment on Thoracic aorta [4], the EC50 was 19.8 µM.
The corresponding values for `CC1(C)CC(NC(=O)Nc2ccc(Cl)cc2)c2cc(NS(C)(=O)=O)ccc2O1` (centres undefined) are 88.5% and over 30 µM.
The corresponding values for `CCS(=O)(=O)Nc1ccc2c(c1)C(NC(=O)Nc1ccc(C#N)cc1)CC(C)(C)O2` (centres undefined) are 73.6% and 11.8 µM.
The corresponding values for `CCS(=O)(=O)Nc1ccc2c(c1)C(NC(=O)Nc1ccc(Cl)cc1)CC(C)(C)O2` (centres undefined) are 78.1% and over 10 µM.
Take `CCS(=O)(=O)Nc1ccc2c(c1)C(NC(=O)Nc1cccc(Cl)c1)CC(C)(C)O2` (centres undefined): the Activity in [2] was 72.1%. Also, the half-maximal effective concentration (EC50) with Thoracic aorta [4] is 17.2 µM.
The corresponding values for `CCS(=O)(=O)Nc1ccc2c(c1)C(NC(=S)Nc1cccc(C#N)c1)CC(C)(C)O2` (centres undefined) are 64.7% and 12.1 µM.
The corresponding values for `CC1(C)CC(NC(=O)Nc2cccc(Cl)c2)c2cc(NS(C)(=O)=O)ccc2O1` (centres undefined) are 94.5% and 15.2 µM.
`CCS(=O)(=O)Nc1ccc2c(c1)C(NC(=S)Nc1cccc(Cl)c1)CC(C)(C)O2` (centres undefined): in experiment [2], the Activity is 54.3%. Further, the EC50 with Thoracic aorta [4] turned out to be 9.8 µM.
The corresponding values for `CC1(C)CC(NC(=O)Nc2cccc(C#N)c2)c2cc(NS(C)(=O)=O)ccc2O1` (centres undefined) are 84.4% and 9.3 µM.
Regarding `CC1(C)CC(NC(=S)Nc2cccc(Cl)c2)c2cc(NS(C)(=O)=O)ccc2O1` (centres undefined), the result in the experiment on Thoracic aorta [8] was inactive. Also, the concentration for a half-maximal effect (EC50) came out at 16.6 µM with Thoracic aorta [1], 9.8 µM in the experiment on Thoracic aorta [4], 15.7 µM in the experiment with Thoracic aorta [5] and 16.8 µM in the experiment on Thoracic aorta [6]. For the same molecule, the Activity in experiment [2] is 69.2%; in the experiment on Thoracic aorta [9], 3.68%. In the experiment with Thoracic aorta [4], the inhibition result is “Dose-dependent effect”.
Take `CCS(=O)(=O)Nc1ccc2c(c1)C(NC(=S)Nc1ccc(C#N)cc1)CC(C)(C)O2` (centres undefined): the Activity in experiment [2] was 57.9%. The concentration giving a half-maximal response (EC50) in the experiment on Thoracic aorta [4] was determined as 12 µM.
`CC1(C)CC(NC(=S)Nc2ccc(Cl)cc2)c2cc(NS(C)(=O)=O)ccc2O1` (centres undefined): the Activity in [2] turned out to be 63.9%. The concentration for a half-maximal effect (EC50) in the experiment on Thoracic aorta [4] was determined as 11.6 µM.
As for `CC1(C)Oc2ccc(C#N)cc2C(N2CCCC2=O)C1O` (racemic) [CROMAKALIM], the EC50 stood at 2.5 µM in the experiment on Thoracic aorta [1], 0.13 µM in the experiment with Thoracic aorta [4], 28.8 µM in the experiment with Thoracic aorta [5] and 138 µM with Thoracic aorta [6]. The inhibition result in the experiment on Thoracic aorta [1] and in the experiment on Thoracic aorta [5] was “Dose-dependent effect” throughout. The Activity in [2] is 94.4%. The “Ratio EC50” value was 130 in the experiment with Thoracic aorta [3] and 10 in the experiment with Thoracic aorta [7].
For the molecule `CCS(=O)(=O)Nc1ccc2c(c1)C(NC(=S)Nc1ccc(Cl)cc1)CC(C)(C)O2` (centres undefined), the Activity in [2] is listed as 49.1%. Also, in the experiment on Thoracic aorta [4], the EC50 is 5.1 µM.
The corresponding values for `CC1(C)CC(NC(=S)Nc2cccc(C#N)c2)c2cc(NS(C)(=O)=O)ccc2O1` (centres undefined) are 91.7% and 9.8 µM.
Take `COc1ccc(CCN(C)CCCC(C#N)(c2ccc(OC)c(OC)c2)C(C)C)cc1OC` (centres undefined) [VERAPAMIL]: the EC50 in the experiment with Thoracic aorta [1] came out at 0.038 µM; in the experiment on Thoracic aorta [4], 0.031 µM; in the experiment with Thoracic aorta [5] it was 0.035 µM; with Thoracic aorta [6] it was 0.052 µM. Moreover, in the experiment with Thoracic aorta [4], the inhibition result is “Dose-dependent effect”.

The record behind these values is ChEMBL document CHEMBL3259788, “Influence of the alkylsulfonylamino substituent located at the 6-position of 2,2-dimethylchromans structurally related to cromakalim: from potassium channel openers to calcium entry blockers?” (Eur J Med Chem, 2014).
